Measured values taken from ChEMBL document CHEMBL1131119, “N'-Phenylindol-3-ylglyoxylohydrazide derivatives: synthesis, structure-activity relationships, molecular modeling studies, and pharmacological action on brain benzodiazepine receptors” (J Med Chem, 1998).
Active and inactive are the calls of the source. No cut-off for these calls is given here.

How the values were obtained:
[1] = test system: Mus musculus; assay: Antagonistic effect against PTZ (80 mg/kg, sc) convulsant action in mice (ineffective); type: functional, organism-based
Method in brief: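 Groups of 10 mice received graded ip doses (up to 250 mg/kg), suspended in 20% dilute Emulphor (1:1 w/w with ethanol)–80% saline, or vehicle alone. PTZ 80 mg/kg sc followed 30 min later. ED50 was the dose protecting 50% of mice from convulsions. Values are means of at least three determinations.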

[2] = test system: Mus musculus; assay: Antagonistic effect against the anticonvulsant Diazepam (2.5 mg/kg, ip) effect in mice after PTZ (80 mg/kg, sc) dose; type: functional
[3] = test system: Mus musculus; assay: Convulsant effect in mice following subconvulsant PTZ(40 mg/kg, sc) dose; type: functional
Method in brief: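 Groups of 10 mice were given graded ip doses (up to 250 mg/kg) in 20% dilute Emulphor–80% saline, or vehicle alone. A subconvulsant dose of PTZ (40 mg/kg sc) followed 30 min later. ED50 was the dose inducing convulsions in 50% of mice. Values are means of at least three determinations.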

[4] = target: GABA-A receptor; anion channel; assay: Inhibition of [3H]-Ro- 15-1788 binding to GABA-A benzodiazepine receptor of bovine brain membranes; type: cell membranes, Bos taurus
Method in brief: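 Bovine cerebral cortex membranes, freeze–thawed and washed in 50 mM Tris-citrate pH 7.4; competition against [3H]Ro 15-1788 by filtration. […] Ki as mean ± SEM of three determinations.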

[5] = target: GABA-A receptor; anion channel (Bos taurus) (UniProt P10063+P08220+P20237+P08219+P10064+P22300); details: Brain membranes, at 0.5 µM
[6] = test system: Mus musculus; assay: Antagonistic effect against PTZ (80 mg/kg, sc) convulsant action in mice; type: functional
[7] = test system: Mus musculus; assay: Antagonistic effect against the anticonvulsant Diazepam (2.5 mg/kg, ip) effect in mice after PTZ (80mg/kg, sc) dose, ineffective to 250 mg/kg; type: functional, organism-based; parameters: dose 250 mg/kg
[8] = test system: Mus musculus; assay: Convulsant effect in mice following subconvulsant PTZ(40 mg/kg, sc) dose, ineffective to 250 mg/kg; type: functional, organism-based; parameters: dose 250 mg/kg

SMILES: COC(=O)c1cc2c(cn1)[nH]c1ccccc12 [BETA-CCM]
- ED50 [1]: inactive
- Diazepam antagonism [2]: 0.02
- Proconvulsant action [3]: 19.4

SMILES: O=C(NNc1ccc(F)cc1)C(=O)c1c[nH]c2ccccc12
- Ki [4]: 57 nM
- Clonazepam [5]: 18%
- ED50 [6]: 60 mg/kg
- Diazepam antagonism [7]: inactive
- Proconvulsant action [8]: inactive

SMILES: Cc1ccc(NNC(=O)C(=O)c2c[nH]c3ccccc23)cc1
- Ki [4]: 290 nM
- Clonazepam [5]: 9%

SMILES: O=C(NNc1ccc([N+](=O)[O-])cc1)C(=O)c1c[nH]c2ccccc12
- Ki [4]: 11 nM
- Clonazepam [5]: 20%
- ED50 [6]: 10 mg/kg
- Diazepam antagonism [7]: inactive
- Proconvulsant action [8]: inactive

SMILES: CN1C(=O)CN=C(c2ccccc2)c2cc(Cl)ccc21 [DIAZEPAM]
- ED50 [6]: 0.4 mg/kg

SMILES: O=C(NNc1ccc(O)cc1)C(=O)c1c[nH]c2ccccc12
- Ki [4]: 3400 nM

SMILES: CN(NC(=O)C(=O)c1c[nH]c2ccc([N+](=O)[O-])cc12)c1ccccc1
- Ki [4]: 2400 nM
- Clonazepam [5]: 53%
- ED50 [6]: 25 mg/kg
- Diazepam antagonism [7]: inactive
- Proconvulsant action [8]: inactive

SMILES: COc1ccc(NNC(=O)C(=O)c2c[nH]c3ccccc23)cc1
- Ki [4]: 430 nM
- Clonazepam [5]: 17%

SMILES: O=C1CN=C(c2ccccc2Cl)c2cc([N+](=O)[O-])ccc2N1
- Clonazepam [5]: 100%

SMILES: O=C(NNc1ccc(Cl)cc1)C(=O)c1c[nH]c2ccccc12
- Ki [4]: 62 nM
- Clonazepam [5]: 16%
- ED50 [6]: 25 mg/kg
- Diazepam antagonism [7]: inactive
- Proconvulsant action [8]: inactive

SMILES: CCOC(=O)c1ncn2c1CN(C)C(=O)c1cc(F)ccc1-2 [FLUMAZENIL]
- Diazepam antagonism [2]: 0.3
- Proconvulsant action [8]: inactive

SMILES: Cc1cccc(NNC(=O)C(=O)c2c[nH]c3ccccc23)c1
- Ki [4]: 510 nM
- Clonazepam [5]: 20%

SMILES: Cn1cc(C(=O)C(=O)NNc2ccc([N+](=O)[O-])cc2)c2ccccc21
- Ki [4]: 455 nM

SMILES: O=C(NNc1ccccc1)C(=O)c1c[nH]c2ccccc12
- Ki [4]: 203 nM
- Clonazepam [5]: 20%

SMILES: Cn1cc(C(=O)C(=O)NNc2ccccc2)c2ccccc21
- Ki [4]: 1200 nM
